Experimental data gathered from unrelated publications.
Each line is one published result; the experiments were not run side by side.
UGT2B7: UDP-glucuronosyltransferase 2B7 (UGT2B7, Homo sapiens, UniProt P16662)
KCNH2: Voltage-gated inwardly rectifying potassium channel KCNH2 (KCNH2, Homo sapiens, UniProt Q12809)

| SMILES | target | assay | test system | conditions | endpoint | value |
| --- | --- | --- | --- | --- | --- | --- |
| C=C1CC[C@@H]2[C@](C)(CO)[C@H](O)CC[C@@]2(C)[C@@H]1CCC1=CCOC1=O | UGT2B7 | enzyme activity, inhibitor | – | 100 µM, pH 7.4 | inhibition | 95% |
| CN(CCC(=O)O)C(=O)c1ccc2c(c1)CC[C@@H]1[C@@H]2CC[C@]2(C)C(c3cncc(F)c3)=CC[C@@H]12 | UGT2B7 | enzyme activity, inhibitor | – | – | IC50 | > 30 µM |
| C=C1CCC2C(C)(CO)C(=O)CCC2(C)C1CCC1=CCOC1=O (centres unmarked) | UGT2B7 | enzyme activity, inhibitor | – | – | Ki | 4.2 µM |
| CC(C)=CCCC(C)c1ccc(C)cc1 (centres unmarked) | UGT2B7 | enzyme activity, inhibitor | – | – | IC50 | > 200 µM |
| CNC(=O)[C@@]12C[C@@H]1[C@@H](n1cnc3c(NCCc4ccc(O)c(OC)c4)nc(C#Cc4ccco4)nc31)[C@H](O)[C@@H]2O | KCNH2 | ion current, inhibitor | – | 10 µM | inhibition | > 50% |
| CON=C(N)c1ccc(-c2ccc(-c3ccc(C(N)=NOC)cc3)o2)cc1 | Cytochrome P450 4F2 (Homo sapiens, UniProt P78329) | enzyme activity, substrate | – | – | Km | 0.7 µM |
| CC(=O)c1cc(C(=O)N[C@@H](C)Cn2ccc(-c3ccc(C#N)c(Cl)c3)n2)[nH]n1 | UGT2B7 | enzyme activity, inhibitor | human, liver microsomes | – | IC50 | > 50 µM |
| O=c1c2ccccc2c(Cc2ccc(Cl)cc2)nn1C1CCCNCC1 (centres unmarked) | KCNH2 | ion current, inhibitor, patch clamp | HEK293 | 10 µM | inhibition | 97% |
| C[C@@H](Cn1ccc(-c2ccc(C#N)c(Cl)c2)n1)NC(=O)c1cc([C@@H](C)O)[nH]n1 | UGT2B7 | enzyme activity, inhibitor | human, liver microsomes | – | IC50 | > 100 µM |
| O=C(Nc1cccc(C(F)(F)F)c1)N1CCN(c2cccc(C(F)(F)F)c2)CC1 | KCNH2 | ion current, inhibitor, patch clamp | HEK293 | 10 µM | inhibition | 85% |
| C=C1CC[C@@H]2[C@](C)(CO[C@@H]3O[C@H](CO)[C@@H](O)[C@H](O)[C@H]3O)CCC[C@@]2(C)[C@@H]1CCC1=CCOC1=O | UGT2B7 | enzyme activity, inhibitor | – | 100 µM, pH 7.4 | inhibition | 42% |
